*1 amine or outer side, *2 acyl side, *3 side chain or, on linkers, in order; H or OH if unused. Where a SMILES comes first, the peptide text is derived from it. Side-chain parts run from the residue outwards. The star is where a group is joined. NH(4-MeO-phenyl) = COc1ccc(N*)cc1; pNA = O=[N+]([O-])c1ccc(N*)cc1; X2 = O=[N+]([O-])c1cccc(N*)c1; NH(3-MeOPh) = COc1cccc(N*)c1; 3Abz = Nc1cccc(C(=O)O)c1; 4Abz = Nc1ccc(C(=O)O)cc1; X1 = CC(=O)c1ccc(N*)cc1; 2Abz = Nc1ccccc1C(=O)O; Boc = CC(C)(C)OC(=O)*; CO = O=C([*:1])[*:2]

Experimental findings from ChEMBL document CHEMBL1129989, “Minor structural differences in Boc-CCK-4 derivatives dictate affinity and selectivity for CCK-A and CCK-B receptors” (J Med Chem, 1997) are described below.

In assay [1] the target is T1, Cholecystokinin receptor type A (Cavia porcellus, UniProt Q63931).
T1 sequence (Q63931 whole entry): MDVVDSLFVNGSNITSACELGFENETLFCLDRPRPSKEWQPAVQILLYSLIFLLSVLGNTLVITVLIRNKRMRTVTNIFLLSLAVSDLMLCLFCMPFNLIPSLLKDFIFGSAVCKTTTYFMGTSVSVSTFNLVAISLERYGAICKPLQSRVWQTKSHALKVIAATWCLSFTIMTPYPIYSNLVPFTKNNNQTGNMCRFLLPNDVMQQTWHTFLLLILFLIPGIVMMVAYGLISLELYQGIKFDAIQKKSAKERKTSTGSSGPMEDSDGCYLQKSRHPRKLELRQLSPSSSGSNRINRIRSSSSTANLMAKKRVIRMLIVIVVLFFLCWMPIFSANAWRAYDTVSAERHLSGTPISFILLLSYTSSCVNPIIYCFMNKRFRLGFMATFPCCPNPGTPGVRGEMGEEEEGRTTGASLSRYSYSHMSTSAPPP
The assay is described as follows: Displacement of [125I]- BH-CCK-8 from Cholecystokinin type A receptor of guinea pig pancreas. Summed up:
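Competition binding in pancreas and cortex tissue membranes with [125I]Bolton–Hunter CCK-8 as radioligand. […] Values are means ± SE over several determinations, each run in duplicate with <5% sample variability.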

Assay [2] is filed under the species Cavia porcellus. The assay is described as follows: Relative affinity for type B (cortex) over type A (pancreatic) cholecystokinin receptors. Summed up: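 Selectivity ratio is IC50 in cortex divided by IC50 in pancreas. Both IC50s come from displacement of specific [125I]Bolton–Hunter CCK-8 binding, each determination run in duplicate.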
The test system of assay [3] is NCI-H345. The assay is described as follows: Concentration that produced 50% of the maximal response in intracellular calcium mobilization in the NCI-H345 cells. The format is functional, cell-based. Conditions: Homo sapiens. Summed up:
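NCI-H345 cells carry the CCK-B/gastrin receptor. Intracellular calcium mobilization was read by indo-1 fluorescence. […] Values are means ± SE of several determinations.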
In general terms: Calcium flux is commonly read through the fluorescence of an indicator in the cells.

The subject of assay [4] is NCI-H345. Nature of the assay: The maximal response elicited by the compound (concentration of 1 uM) relative to the maximal response elicited by CCK-8. The format is functional, Homo sapiens.
The species named for assay [5] is Cavia porcellus. The assay is described as follows: Concentration that stimulated amylase release in guinea pig pancreatic acini relative to CCK-8. The format is functional.
The species named for assay [6] is Cavia porcellus. Nature of the assay: The maximal response elicited by the compound (concentration of 100 uM) relative to the maximal response elicited by CCK-8 (1 uM) in the PI hydrolysis assay. The assay is classed as functional.
Assay [7] addresses Cholecystokinin type B receptor (Cavia porcellus). Nature of the assay: Displacement of [125I]- BH-CCK-8 from Cholecystokinin type B receptor of guinea pig cortex.
The test system of assay [8] is NCI-H345. The assay is described as follows: The maximal response elicited by the compound (concentration of 10 uM) relative to the maximal response elicited by CCK-8. The format is functional, Homo sapiens.

Usually IC50 stands for the concentration at which inhibition is half-maximal. A high value points to lower potency. For `COc1cccc(NC(=O)NCCCC[C@H](NC(=O)[C@H](Cc2c[nH]c3ccccc23)NC(=O)OC(C)(C)C)C(=O)N[C@@H](CC(=O)O)C(=O)N[C@@H](Cc2ccccc2)C(N)=O)c1` (Boc-WK([CO-NH(3-MeOPh)])DF-NH2), in assay [1], the IC50 stood at 9.4 nM. Besides, the C/P in assay [2] came to 150.

`CC(C)(C)OC(=O)N[C@@H](Cc1c[nH]c2ccccc12)C(=O)N[C@@H](CCCCNC(=O)Nc1cccc([N+](=O)[O-])c1)C(=O)N[C@@H](CC(=O)O)C(=O)N[C@@H](Cc1ccccc1)C(N)=O` (Boc-WK([CO-X2])DF-NH2) displayed a half-inhibitory concentration (IC50) in assay [1] of 5.8 nM. In assay [2], this compound displayed a C/P of 210.

For `COC(=O)c1ccc(NC(=O)NCCCC[C@H](NC(=O)[C@H](Cc2c[nH]c3ccccc23)NC(=O)OC(C)(C)C)C(=O)N[C@@H](CC(=O)O)C(=O)N[C@@H](Cc2ccccc2)C(N)=O)cc1` (Boc-WK([CO-4Abz-OMe])DF-NH2), the IC50 in assay [1] was 71 nM.

The compound `COC(=O)c1cccc(NC(=O)NCCCC[C@H](NC(=O)[C@H](Cc2c[nH]c3ccccc23)NC(=O)OC(C)(C)C)C(=O)N[C@@H](CC(=O)O)C(=O)N[C@@H](Cc2ccccc2)C(N)=O)c1` (Boc-WK([CO-3Abz-OMe])DF-NH2) registered a half-maximal inhibitory concentration (IC50) in assay [1] of 15 nM. In addition, the C/P in assay [2] was determined as 67.

In assay [1], `COc1ccc(NC(=O)NCCCC[C@H](NC(=O)[C@H](Cc2c[nH]c3ccccc23)NC(=O)OC(C)(C)C)C(=O)N[C@@H](CC(=O)O)C(=O)N[C@@H](Cc2ccccc2)C(N)=O)cc1` (Boc-WK([CO-NH(4-MeO-phenyl)])DF-NH2) registered an IC50 of 14 nM. The same compound gave a C/P in assay [2] of 50.

As usually defined, the EC50 is the concentration giving half of the maximal effect. On to `CC(C)(C)OC(=O)N[C@@H](Cc1c[nH]c2ccccc12)C(=O)N[C@@H](CCCCNC(=O)Nc1ccc([N+](=O)[O-])cc1)C(=O)N[C@@H](CC(=O)O)C(=O)N[C@@H](Cc1ccccc1)C(N)=O` (Boc-WK([CO-pNA])DF-NH2), for which the concentration giving a half-maximal response (EC50) turned out to be 47 nM in assay [3] and 39 nM in assay [5]. The compound further registered an IC50 in assay [1] of 41 nM. Further, the figures for the Max response in assay [4] and in assay [6] were 94% and 74%, respectively. This compound displayed a C/P in assay [2] of 0.75.

The compound `COC(=O)c1ccccc1NC(=O)NCCCC[C@H](NC(=O)[C@H](Cc1c[nH]c2ccccc12)NC(=O)OC(C)(C)C)C(=O)N[C@@H](CC(=O)O)C(=O)N[C@@H](Cc1ccccc1)C(N)=O` (Boc-WK([CO-2Abz-OMe])DF-NH2) returned an IC50 in assay [7] of 3100 nM. Also, the C/P in assay [2] is 91.

For the compound `CC(=O)c1ccc(NC(=O)NCCCC[C@H](NC(=O)[C@H](Cc2c[nH]c3ccccc23)NC(=O)OC(C)(C)C)C(=O)N[C@@H](CC(=O)O)C(=O)N[C@@H](Cc2ccccc2)C(N)=O)cc1` (Boc-WK([CO-X1])DF-NH2), the figures for the EC50 in assay [3] and in assay [5] were 120 nM and 85 nM, respectively. The IC50 in assay [1] was 46 nM. The figures for the Max response in assay [8] and in assay [6] were 91% and 80%, respectively. The C/P in assay [2] came to 0.26.
